# ChEMBL document CHEMBL2375313, “Synthesis, in vitro antitumor evaluation and DNA-binding study of novel tetrahydroquinolines and some derived tricyclic and tetracyclic ring systems” (Eur J Med Chem, 2013)
# How the values were obtained:
# Type in all cases: functional
# SF-295 = assay: Cytotoxicity against human SF295 cells assessed as growth inhibition at 10 uM after 48 hrs by sulphorhodamine B assay; conditions: SF-295, 48 h, read-out: GI
# Summary of the method: (§1)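 NCI-60 one-dose screen per the NCI Drug Evaluation Branch protocol. Cells given a single 10 µM concentration with 48 h continuous exposure. Growth estimated by sulphorhodamine B protein assay. Result expressed as percentage growth inhibition relative to untreated growth.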
# OVCAR-4 = assay: Cytotoxicity against human OVCAR4 cells assessed as growth inhibition at 10 uM after 48 hrs by sulphorhodamine B assay; conditions: OVCAR-4, 48 h, read-out: GI; summary of the method: as §1
# NCI-H23 = assay: Cytotoxicity against human NCI-H23 cells assessed as growth inhibition at 10 uM after 48 hrs by sulphorhodamine B assay; conditions: NCI-H23, 48 h, read-out: GI; summary of the method: as §1
# IGROV-1 = assay: Cytotoxicity against human IGROV1 cells assessed as growth inhibition at 10 uM after 48 hrs by sulphorhodamine B assay; conditions: IGROV-1, 48 h, read-out: GI; summary of the method: as §1
# NCI-H522 = assay: Cytotoxicity against human NCI-H522 cells assessed as growth inhibition at 10 uM after 48 hrs by sulphorhodamine B assay; conditions: NCI-H522, 48 h, read-out: GI; summary of the method: as §1
# SR = assay: Cytotoxicity against human SR cells assessed as growth inhibition at 10 uM after 48 hrs by sulphorhodamine B assay; conditions: read-out: GI; summary of the method: as §1
# HCT-116 = assay: Cytotoxicity against human HCT116 cells assessed as growth inhibition at 10 uM after 48 hrs by sulphorhodamine B assay; conditions: HCT-116, 48 h, read-out: GI; summary of the method: as §1
# K562 = assay: Cytotoxicity against human K562 cells assessed as growth inhibition at 10 uM after 48 hrs by sulphorhodamine B assay; conditions: K562, 48 h, read-out: GI; summary of the method: as §1
# SNB-75 = assay: Cytotoxicity against human SNB75 cells assessed as growth inhibition at 10 uM after 48 hrs by sulphorhodamine B assay; conditions: SNB-75, 48 h, read-out: GI; summary of the method: as §1
# UACC-62 = assay: Cytotoxicity against human UACC62 cells assessed as growth inhibition at 10 uM after 48 hrs by sulphorhodamine B assay; conditions: UACC-62, 48 h, read-out: GI; summary of the method: as §1
# SK-MEL-2 = assay: Cytotoxicity against human SK-MEL-2 cells assessed as growth inhibition at 10 uM after 48 hrs by sulphorhodamine B assay; conditions: SK-MEL-2, 48 h, read-out: GI; summary of the method: as §1
# LOX IMVI = assay: Cytotoxicity against human LOXIMVI cells assessed as growth inhibition at 10 uM after 48 hrs by sulphorhodamine B assay; conditions: read-out: GI; summary of the method: as §1
# CAKI-1 = assay: Cytotoxicity against human Caki1 cells assessed as growth inhibition at 10 uM after 48 hrs by sulphorhodamine B assay; conditions: CAKI-1, 48 h, read-out: GI; summary of the method: as §1
# M14 = assay: Cytotoxicity against human M14 cells assessed as growth inhibition at 10 uM after 48 hrs by sulphorhodamine B assay; conditions: M14, 48 h, read-out: GI; summary of the method: as §1
# Hs-578T = assay: Cytotoxicity against human Hs578T cells assessed as growth inhibition at 10 uM after 48 hrs by sulphorhodamine B assay; conditions: read-out: GI; summary of the method: as §1
# HCT-15 = assay: Cytotoxicity against human HCT15 cells assessed as growth inhibition at 10 uM after 48 hrs by sulphorhodamine B assay; conditions: HCT-15, 48 h, read-out: GI; summary of the method: as §1
# HT-29 = assay: Cytotoxicity against human HT-29 cells assessed as growth inhibition at 10 uM after 48 hrs by sulphorhodamine B assay; conditions: HT-29, 48 h, read-out: GI; summary of the method: as §1
# SK-OV-3 = assay: Cytotoxicity against human SKOV3 cells assessed as growth inhibition at 10 uM after 48 hrs by sulphorhodamine B assay; conditions: SK-OV-3, 48 h, read-out: GI; summary of the method: as §1
# MOLT-4 = assay: Cytotoxicity against human MOLT4 cells assessed as growth inhibition at 10 uM after 48 hrs by sulphorhodamine B assay; conditions: MOLT-4, 48 h, read-out: GI; summary of the method: as §1
# PC-3 = assay: Cytotoxicity against human PC3 cells assessed as growth inhibition at 10 uM after 48 hrs by sulphorhodamine B assay; conditions: PC-3, 48 h, read-out: GI; summary of the method: as §1
# T47D = assay: Cytotoxicity against human T47D cells assessed as growth inhibition at 10 uM after 48 hrs by sulphorhodamine B assay; conditions: read-out: GI; summary of the method: as §1
# RPMI-8226 = assay: Cytotoxicity against human RPMI8226 cells assessed as growth inhibition at 10 uM after 48 hrs by sulphorhodamine B assay; conditions: RPMI-8226, 48 h, read-out: GI; summary of the method: as §1
# DU-145 = assay: Cytotoxicity against human DU145 cells assessed as growth inhibition at 10 uM after 48 hrs by sulphorhodamine B assay; conditions: DU-145, 48 h, read-out: GI; summary of the method: as §1
# MDA-MB-468 = assay: Cytotoxicity against human MDA-MB-468 cells assessed as growth inhibition at 10 uM after 48 hrs by sulphorhodamine B assay; conditions: MDA-MB-468, 48 h, read-out: GI; summary of the method: as §1
# NCI/ADR-RES = assay: Cytotoxicity against human NCI/ADR-RES cells assessed as growth inhibition at 10 uM after 48 hrs by sulphorhodamine B assay; conditions: read-out: GI; summary of the method: as §1
# UO-31 = assay: Cytotoxicity against human UO31 cells assessed as growth inhibition at 10 uM after 48 hrs by sulphorhodamine B assay; conditions: UO-31, 48 h, read-out: GI; summary of the method: as §1
# A549 = assay: Cytotoxicity against human A549 cells assessed as growth inhibition at 10 uM after 48 hrs by sulphorhodamine B assay; conditions: A549, 48 h, read-out: GI; summary of the method: as §1
# MCF7 = assay: Cytotoxicity against human MCF7 cells assessed as growth inhibition at 10 uM after 48 hrs by sulphorhodamine B assay; conditions: MCF7, 48 h, read-out: GI; summary of the method: as §1
# [1] = Cytotoxicity against human EKVX cells assessed as growth inhibition at 10 uM after 48 hrs by sulphorhodamine B assay; conditions: read-out: GI; summary of the method: as §1
# HOP-92 = assay: Cytotoxicity against human HOP92 cells assessed as growth inhibition at 10 uM after 48 hrs by sulphorhodamine B assay; conditions: HOP-92, 48 h, read-out: GI; summary of the method: as §1
# RXF 393 = assay: Cytotoxicity against human RXF393 cells assessed as growth inhibition at 10 uM after 48 hrs by sulphorhodamine B assay; conditions: RXF 393, 48 h, read-out: GI; summary of the method: as §1
# HL-60(TB) = assay: Cytotoxicity against human HL-60(TB) cells assessed as growth inhibition at 10 uM after 48 hrs by sulphorhodamine B assay; conditions: HL-60, 48 h, read-out: GI
# Summary of the method: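 NCI-60 one-dose primary screen run to the Drug Evaluation Branch protocol. Cells are exposed to a single 10 µM concentration for 48 h continuously, and growth is read by SRB protein assay. Data are reported as percent growth of treated cells, expressed as % growth inhibition.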
# CCRF-CEM = assay: Cytotoxicity against human CCRF-CEM cells assessed as growth inhibition at 10 uM after 48 hrs by sulphorhodamine B assay; conditions: read-out: GI; summary of the method: as §1
# ACHN = assay: Cytotoxicity against human ACHN cells assessed as growth inhibition at 10 uM after 48 hrs by sulphorhodamine B assay; conditions: read-out: GI; summary of the method: as §1
# SK-MEL-5 = assay: Cytotoxicity against human SK-MEL-5 cells assessed as growth inhibition at 10 uM after 48 hrs by sulphorhodamine B assay; conditions: SK-MEL-5, 48 h, read-out: GI; summary of the method: as §1
# U-251 = assay: Cytotoxicity against human U251 cells assessed as growth inhibition at 10 uM after 48 hrs by sulphorhodamine B assay; conditions: U-251, 48 h, read-out: GI; summary of the method: as §1
# SF-268 = assay: Cytotoxicity against human SF268 cells assessed as growth inhibition at 10 uM after 48 hrs by sulphorhodamine B assay; conditions: SF-268, 48 h, read-out: GI; summary of the method: as §1
# A498 = assay: Cytotoxicity against human A498 cells assessed as growth inhibition at 10 uM after 48 hrs by sulphorhodamine B assay; conditions: A498, 48 h, read-out: GI; summary of the method: as §1
# SNB-19 = assay: Cytotoxicity against human SNB19 cells assessed as growth inhibition at 10 uM after 48 hrs by sulphorhodamine B assay; conditions: SNB-19, 48 h, read-out: GI; summary of the method: as §1
# MDA-MB-435 = assay: Cytotoxicity against human MDA-MB-435 cells assessed as growth inhibition at 10 uM after 48 hrs by sulphorhodamine B assay; conditions: MDA-MB-435, 48 h, read-out: GI; summary of the method: as §1
# OVCAR-5 = assay: Cytotoxicity against human OVCAR5 cells assessed as growth inhibition at 10 uM after 48 hrs by sulphorhodamine B assay; conditions: OVCAR-5, 48 h, read-out: GI; summary of the method: as §1
compound,measurement,setting,value
COc1ccc(-c2c3c(nc4nc[nH]c(=O)c24)C(C)CCC3)cc1 (stereo unspecified),inhibition of growth at 10 µM,SF-295,< 10%
same,inhibition of growth at 10 µM,OVCAR-4,< 10%
same,inhibition of growth at 10 µM,NCI-H23,13.8%
same,inhibition of growth at 10 µM,IGROV-1,< 10%
same,inhibition of growth at 10 µM,NCI-H522,20.8%
same,inhibition of growth at 10 µM,SR,< 10%
same,inhibition of growth at 10 µM,HCT-116,< 10%
same,inhibition of growth at 10 µM,K562,< 10%
same,inhibition of growth at 10 µM,SNB-75,34.3%
same,inhibition of growth at 10 µM,UACC-62,< 10%
same,inhibition of growth at 10 µM,SK-MEL-2,< 10%
same,inhibition of growth at 10 µM,LOX IMVI,< 10%
same,inhibition of growth at 10 µM,CAKI-1,< 10%
same,inhibition of growth at 10 µM,M14,< 10%
same,inhibition of growth at 10 µM,Hs-578T,< 10%
same,inhibition of growth at 10 µM,HCT-15,13.7%
same,inhibition of growth at 10 µM,HT-29,< 10%
same,inhibition of growth at 10 µM,SK-OV-3,< 10%
same,inhibition of growth at 10 µM,MOLT-4,< 10%
same,inhibition of growth at 10 µM,PC-3,< 10%
same,inhibition of growth at 10 µM,T47D,< 10%
same,inhibition of growth at 10 µM,RPMI-8226,< 10%
same,inhibition of growth at 10 µM,DU-145,< 10%
same,inhibition of growth at 10 µM,MDA-MB-468,21.5%
same,inhibition of growth at 10 µM,NCI/ADR-RES,20%
same,inhibition of growth at 10 µM,UO-31,< 10%
same,inhibition of growth at 10 µM,A549,< 10%
same,inhibition of growth at 10 µM,MCF7,< 10%
same,inhibition of growth at 10 µM,[1],< 10%
same,inhibition of growth at 10 µM,HOP-92,< 10%
same,inhibition of growth at 10 µM,RXF 393,< 10%
same,inhibition of growth at 10 µM,HL-60(TB),< 10%
same,inhibition of growth at 10 µM,CCRF-CEM,< 10%
same,inhibition of growth at 10 µM,ACHN,< 10%
same,inhibition of growth at 10 µM,SK-MEL-5,< 10%
same,inhibition of growth at 10 µM,U-251,19%
same,inhibition of growth at 10 µM,SF-268,< 10%
same,inhibition of growth at 10 µM,A498,< 10%
same,inhibition of growth at 10 µM,SNB-19,< 10%
same,inhibition of growth at 10 µM,MDA-MB-435,< 10%
same,inhibition of growth at 10 µM,OVCAR-5,< 10%
